Results on 167 variants are retold here after the RNAGym collection of RNA variant scans (doi:10.1126/science.aae0568).

Variants at the floor of the assay were thinned out.

B1: tRNA (parent)
chain: GUUCCGUUGGCGUAAUGGUAACGCGUCUCCCUCCUAAGGAGAAGACUGCGGGUUCGAGUCCCGUACGGAACG

This data set covers variants of B1. In words: yeast fitness relative to wild type (ratio to wild type); higher = fitter; tRNA-Arg(CCU), competitive growth, 37 C, YPD. The essentials: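 A pool of Saccharomyces cerevisiae strains, each with a tRNA-Arg(CCU) gene variant at the native genomic locus, was competed in YPD at 37°C for 24 hours across six parallel replicates. The variants had been chemically synthesised at a 3% per-site mutation rate over 69 sites, and gene amplicons before and after competition were read by 100-nucleotide paired-end sequencing. Darwinian fitness relative to wild type rested on changes in genotype frequencies. Genotypes required ≥ 100 starting reads, and estimates < 0.5 were set to 0.5.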
For the variant U3G C4G C22U C29U G52C G63A G67U A70C, the yeast fitness was not above 0.5.

Take A14U G18A: the yeast fitness was not above 0.5.

Turning to U2A U8A C11G C30G G48A, the yeast fitness is not above 0.5.

As for U3A U26G, the yeast fitness was found to be 0.781.

G9A G44C C66U: the yeast fitness amounted to 0.552.

U13G C49G: the yeast fitness is 0.823.

On to G25C A65U, for which the yeast fitness turned out to be 1.03.

For the variant C29G A37C, the yeast fitness was determined as 0.56.

With U35C A37C G68C A70C, the yeast fitness was found to be 0.913.

U2A C5A G56A: the yeast fitness was determined as 0.526.

Take A21G U59C A65U G67C A70C: the yeast fitness was not above 0.5.

Turning to C30G C33G A36C A37U A43U, the yeast fitness was not above 0.5.

In the case of C5U U28A A65U, the yeast fitness stood at 0.553.

Consider G17A C22U C46U C66U A70C, for which the yeast fitness was not above 0.5.

As to C24U C49A G67C, the yeast fitness amounted to 0.527.

Consider G9A C27G A40G G52A, for which the yeast fitness is not above 0.5.

Take G17A A69G: the yeast fitness is 0.813.

In the case of G12C C31U A65C A69U, the yeast fitness was not above 0.5.

Regarding U2A C5A G12A, the yeast fitness came to 0.526.

For the variant G23A A36U G39C G68A, the yeast fitness was not above 0.5.

With A15U C24G C66U, the yeast fitness was 0.608.

U3A C30G A36G C46G: the yeast fitness is not above 0.5.

Consider C5U A15G, for which the yeast fitness was determined as 0.912.

For U2A U8C U13C A42C, the yeast fitness was not above 0.5.

U2A C30A C49U C61G: the yeast fitness was not above 0.5.

With A21C G23C G52C, the yeast fitness is not above 0.5.

As to C5U C29A G39C G63A U64C A69C, the yeast fitness was not above 0.5.

As to C11G G12A C27U A43G, the yeast fitness was not above 0.5.

Consider G12C C33U A42C, for which the yeast fitness is not above 0.5.

Regarding U8C U32G G50A A69U, the yeast fitness was determined as 0.557.

As for C24U C29A C33U, the yeast fitness was not above 0.5.

Turning to G10C C55U, the yeast fitness is not above 0.5.

G6A A45C G58A: the yeast fitness came to 0.519.

Consider C11G U26C G67C A69C, for which the yeast fitness was not above 0.5.

In the case of U2G C60U C61A G67C, the yeast fitness is not above 0.5.

As to G12A G68C, the yeast fitness came to 0.667.

Turning to U16G C30U C46G, the yeast fitness was 0.541.

Turning to A14C G48C C55U G63U, the yeast fitness is not above 0.5.

For the variant A21U G68U, the yeast fitness amounted to 0.752.

Turning to G51A G56C, the yeast fitness came to 0.597.

In the case of G25C C31U A69U, the yeast fitness was found to be 0.77.

For the variant A21G C30U U53A A57U A65U, the yeast fitness was not above 0.5.

As for U8G C34U A40G C46A, the yeast fitness is not above 0.5.

U8A G18A C30A U32A U35G C66U A69U: the yeast fitness is not above 0.5.

Consider U2C U8C A20U U28A G67U, for which the yeast fitness is not above 0.5.

In the case of G10C C24A C61U, the yeast fitness was not above 0.5.

Take C22G U54A U59A C61U: the yeast fitness is not above 0.5.

Turning to G17A C33A, the yeast fitness stood at 0.53.

Take G23C G39C: the yeast fitness was determined as 0.53.

With G39A G58C A69U, the yeast fitness worked out at 0.773.

Regarding U28C C29A A69U, the yeast fitness is 0.559.

Take U2C C4G C22U C30A A65U: the yeast fitness is not above 0.5.

C11G A21U C30A G44A G52C A65U: the yeast fitness was determined as 0.507.

Consider C30A C46A A57G C60A, for which the yeast fitness is not above 0.5.

On to G12A A14C C31U, for which the yeast fitness is not above 0.5.

On to C31U G41C A43C C60G, for which the yeast fitness is not above 0.5.

For G9A C30A A65C, the yeast fitness came out at 0.664.

For the variant U3A U19C, the yeast fitness was found to be 0.875.

Consider G18A C29A C49U, for which the yeast fitness was not above 0.5.

Turning to G58C G67C, the yeast fitness turned out to be 1.17.

In the case of C46U U59G, the yeast fitness came to 0.962.

With A20C U28A, the yeast fitness stood at 0.672.

In the case of G39A A45C, the yeast fitness turned out to be 1.03.

For G10A C27U G56A C60U, the yeast fitness was found to be 0.556.

Turning to U26A C49U G56A, the yeast fitness came to 0.706.

In the case of C27U C61U, the yeast fitness is 1.01.

Consider A15U G38C G39A A43C A57U, for which the yeast fitness is not above 0.5.

Regarding U35C G58C, the yeast fitness came to 0.883.

For the variant A15U A21C G39C U54A, the yeast fitness is not above 0.5.

On to A20G G56A A57C, for which the yeast fitness stood at 0.574.

As for A15C G18A U19G G58C, the yeast fitness was not above 0.5.

For U7A G10A G41C A42U C46A, the yeast fitness is not above 0.5.

Regarding C24U A43U G56A, the yeast fitness is 0.837.

Regarding G6A A20G A36G C49G C55U, the yeast fitness was not above 0.5.

For U28C G52A, the yeast fitness amounted to 0.836.

For the variant G51A A70G, the yeast fitness came out at 0.85.

As for C11A A70U, the yeast fitness amounted to 0.581.

Take U59A A70C: the yeast fitness amounted to 0.741.

For the variant U19C G50A C55A, the yeast fitness is not above 0.5.

As for C29A C46U C55A, the yeast fitness turned out to be 0.572.

In the case of G18A A21C G23U U32A A42U G48C U64A, the yeast fitness was 0.529.

A14U C30G U32G: the yeast fitness was not above 0.5.

Regarding A15U G18C, the yeast fitness turned out to be 0.589.

As for U3C C22A G67A, the yeast fitness was determined as 0.667.

Consider G12C G18C G67U, for which the yeast fitness was not above 0.5.

As to U13A A14U C49A, the yeast fitness was not above 0.5.

For the variant U16A G18A G56A G67C, the yeast fitness is not above 0.5.

In the case of U2G G10C A70C, the yeast fitness was not above 0.5.

Consider U13A A15G G48A G63A A65C, for which the yeast fitness was not above 0.5.

Take C24G C49G G67A A69C: the yeast fitness was 0.521.

For U7C A14U G68A, the yeast fitness was not above 0.5.

As for C29U A40C C49G G63A, the yeast fitness is not above 0.5.

U13C U47C C62U C66U: the yeast fitness is not above 0.5.

For the variant A20G G23A A65G, the yeast fitness stood at 0.574.

A37U U53G G56A A70C: the yeast fitness is not above 0.5.

C4U U26C A36C A37G U64A A70C: the yeast fitness was not above 0.5.

Take A15C A20G A65G: the yeast fitness was not above 0.5.

C5U U35A A45C: the yeast fitness was determined as 0.602.

Take U7C C22G C24A G25C C66G: the yeast fitness was not above 0.5.

As for C49G G52A A57C, the yeast fitness is not above 0.5.

As for G9C G12C C33U U35A, the yeast fitness was not above 0.5.

With A21C C24U U32A C62G, the yeast fitness worked out at 0.539.

As to A14C A40U C55G C61U C66U, the yeast fitness is not above 0.5.

For the variant A21G C30U G67A, the yeast fitness was 0.633.

As to U3A U28C C29G, the yeast fitness is not above 0.5.

In the case of U7C U16G C29U C31A C46U, the yeast fitness amounted to 0.566.

Consider G9C U19C G48A U64C, for which the yeast fitness came out at 0.609.

As to A14G A20G A42U, the yeast fitness turned out to be 0.696.

Take A43G C66G: the yeast fitness came to 0.699.

As to C5U A21U C30G G56A C66A, the yeast fitness was not above 0.5.

As to C4G U7A U19C A20C C55A G68C, the yeast fitness is not above 0.5.

With U3C C11A C31A G67U, the yeast fitness is not above 0.5.

Consider A20G C22U G50C G63C G67C, for which the yeast fitness is not above 0.5.

On to C11A G50A, for which the yeast fitness was determined as 0.651.

Regarding C11A A14G C24U G41C A42G C55G, the yeast fitness was not above 0.5.

Turning to C5A U13A U35A U59C, the yeast fitness worked out at 0.661.

As to A20G A42C A45C, the yeast fitness was not above 0.5.

Turning to C11U U35A G38A C61G, the yeast fitness came to 0.565.

For C5A C31G U47A, the yeast fitness was found to be 0.745.

On to C30G C34G U35A G68A, for which the yeast fitness is not above 0.5.

Take C4A C11U C34G C62A: the yeast fitness turned out to be 0.748.

Take U8A C22G: the yeast fitness was determined as 0.7.

U28G G51C C55G: the yeast fitness is not above 0.5.

With G12C C31A A40C C62U, the yeast fitness was not above 0.5.

As to C31G A42U C62U, the yeast fitness is 0.742.

Take U3C C11G A42C C49U: the yeast fitness was not above 0.5.

C24G C30U C31G G50A: the yeast fitness was not above 0.5.

For the variant C4U A37U A70U, the yeast fitness was 0.676.

Regarding G10A G39A, the yeast fitness is 0.784.

With A15C U26C G56A C61U, the yeast fitness is not above 0.5.

With U26C G50A, the yeast fitness is 0.932.

With C29U C61U A70G, the yeast fitness is 0.728.

With C11G C66A A69U, the yeast fitness was not above 0.5.

For A20G G25A C31G C62A, the yeast fitness is not above 0.5.

Take C27G C61U A69U: the yeast fitness is 0.532.

On to C31G C33U U35A, for which the yeast fitness was not above 0.5.

Turning to C22G U28C U47A, the yeast fitness was not above 0.5.

For A45G C46U G51C, the yeast fitness is not above 0.5.

U13C A43G U53A: the yeast fitness is not above 0.5.

On to G18C C61A, for which the yeast fitness was found to be 0.627.

Take C11A C62U: the yeast fitness is 0.616.

Consider A15G C30G G39C, for which the yeast fitness was not above 0.5.

As for U16G A65U A70U, the yeast fitness was 0.64.

A20C G48C A57G G63A: the yeast fitness was not above 0.5.

Consider A14G U35A G56A C66U, for which the yeast fitness is not above 0.5.

U8C U32C: the yeast fitness was 0.81.

C11G C24U G68C: the yeast fitness turned out to be 0.523.

For the variant C11U C22A A40U C46U C61U, the yeast fitness was not above 0.5.

U19A A45U C46U: the yeast fitness is 1.07.

With U7G G39A C66U A69U, the yeast fitness was not above 0.5.

Regarding G12A C22G C29G C30U A36U U47C, the yeast fitness turned out to be 0.571.

As for U13C A15U U16A U19A C34U A57C, the yeast fitness is not above 0.5.

As for U16A C29G U32A A36G C49U G51A, the yeast fitness is not above 0.5.

As to U8A C34U, the yeast fitness amounted to 0.508.

Regarding C27U G52A, the yeast fitness was 0.7.

On to G23C U59C, for which the yeast fitness was 0.583.

With U28A G63A, the yeast fitness turned out to be 0.849.

C24A U26A C55A C66U: the yeast fitness was not above 0.5.

For the variant A14U U16G C33G G50A G58C G63C, the yeast fitness was not above 0.5.

A14U U16A G25A A37G: the yeast fitness was not above 0.5.

As for A20U C24U, the yeast fitness was determined as 0.841.

Take G39C G56C: the yeast fitness was determined as 0.553.

For G23A C30U U35C C62A, the yeast fitness is not above 0.5.

In the case of C30A G58C G68A, the yeast fitness is not above 0.5.

For C4U U16C A36U C49U G58C C66U, the yeast fitness is not above 0.5.

As to A45U C49G A70U, the yeast fitness turned out to be 0.63.

As to U8A C11A G56C, the yeast fitness is not above 0.5.
